Test system: Fibroblast
Assay: Multiplex assay against human fibroblast
Assay type: toxicity, cell-based
Summary of the method: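 Tubulin, mitochondrial-mass and membrane-permeability phenotypes are per cents of healthy-nucleus cells. Cells were gated by CellPathfinder machine learning into Hoechst high-intensity objects or normal cells, normal cells into healthy, pyknosed or fragmented nuclei, and pyknosed cells into mitotic or apoptotic. Before that, live cells stained at seeding with Hoechst33342, BioTracker Green Microtubule Cytoskeleton Dye, MitoTracker Red and Annexin V Alexa Fluor 680 were imaged on a CQ1 microscope at 37°C and 5% CO2 after compound addition.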

[1] = 12 h, 1 µM, compound concentration 1 uM, replicate 1
[2] = 12 h, 1 µM, compound concentration 1 uM, replicate 2
[3] = 12 h, 10 µM, compound concentration 10 uM, replicate 1
[4] = 12 h, 10 µM, compound concentration 10 uM, replicate 2
[5] = 24 h, 1 µM, compound concentration 1 uM, replicate 1
[6] = 24 h, 1 µM, compound concentration 1 uM, replicate 2
[7] = 24 h, 10 µM, compound concentration 10 uM, replicate 1
[8] = 24 h, 10 µM, compound concentration 10 uM, replicate 2
[9] = 48 h, 1 µM, compound concentration 1 uM, replicate 1
[10] = 48 h, 1 µM, compound concentration 1 uM, replicate 2
[11] = 48 h, 10 µM, compound concentration 10 uM, replicate 1
[12] = 48 h, 10 µM, compound concentration 10 uM, replicate 2

In the case of `CC(C)c1cc(Nc2nc(N3CCC[C@H](N)C3)ncc2C(N)=O)cc(C(C)C)n1`, the “Population Apoptotic (%)” value [1] was 57%, the “Population Fragmented Nuclei (%)” value [1] was 33% and the “Population Healthy Nuclei (%)” value [1] was 36%. For the same compound, the “Population Hoechst High Intensity Objects (%)” value [1] was 13%, the “Population Membrane Permeable-Phenotype (%)” value [1] was 22% and the “Population Mitochondria Different-Phenotype (%)” value [1] was 22%. The “Population Mitotic Cells (%)” value [1] was 42%, the “Population Normal (%)” value [1] was 86% and the “Population Pyknosed Nuclei (%)” value [1] was 30%. For the same compound, the “Population Tubulin-Different-Phenotype (%)” value [1] was 82%, the “Total Cell Count” value [1] was 127 and the “Population Apoptotic (%)” value [2] was 44%. The “Population Fragmented Nuclei (%)” value [2] was 12%, the “Population Healthy Nuclei (%)” value [2] was 75% and the “Population Hoechst High Intensity Objects (%)” value [2] was 9%. The “Population Membrane Permeable-Phenotype (%)” value [2] was 16%, the “Population Mitochondria Different-Phenotype (%)” value [2] was 92% and the “Population Mitotic Cells (%)” value [2] was 55%. For the same compound, the “Population Normal (%)” value [2] was 90%, the “Population Pyknosed Nuclei (%)” value [2] was 12% and the “Population Tubulin-Different-Phenotype (%)” value [2] was 96%. For the same compound, the “Total Cell Count” value [2] was 82, the “Population Apoptotic (%)” value [3] was 59% and the “Population Fragmented Nuclei (%)” value [3] was 30%. For the same compound, the “Population Healthy Nuclei (%)” value [3] was 37%, the “Population Hoechst High Intensity Objects (%)” value [3] was 28% and the “Population Membrane Permeable-Phenotype (%)” value [3] was 34%. For the same compound, the “Population Mitochondria Different-Phenotype (%)” value [3] was 30%, the “Population Mitotic Cells (%)” value [3] was 40% and the “Population Normal (%)” value [3] was 71%. The “Population Pyknosed Nuclei (%)” value [3] was 31%, the “Population Tubulin-Different-Phenotype (%)” value [3] was 76% and the “Total Cell Count” value [3] was 96. The “Population Apoptotic (%)” value [4] was 65%, the “Population Fragmented Nuclei (%)” value [4] was 19% and the “Population Healthy Nuclei (%)” value [4] was 31%. The “Population Hoechst High Intensity Objects (%)” value [4] was 14%, the “Population Membrane Permeable-Phenotype (%)” value [4] was 100% and the “Population Mitochondria Different-Phenotype (%)” value [4] was 93%. The “Population Mitotic Cells (%)” value [4] was 34%, the “Population Normal (%)” value [4] was 85% and the “Population Pyknosed Nuclei (%)” value [4] was 48%. For the same compound, the “Population Tubulin-Different-Phenotype (%)” value [4] was 100%, the “Total Cell Count” value [4] was 55 and the “Population Apoptotic (%)” value [5] was 48%. For the same compound, the “Population Fragmented Nuclei (%)” value [5] was 30%, the “Population Healthy Nuclei (%)” value [5] was 32% and the “Population Hoechst High Intensity Objects (%)” value [5] was 25%. For the same compound, the “Population Membrane Permeable-Phenotype (%)” value [5] was 17%, the “Population Mitochondria Different-Phenotype (%)” value [5] was 14% and the “Population Mitotic Cells (%)” value [5] was 51%. For the same compound, the “Population Normal (%)” value [5] was 74%, the “Population Pyknosed Nuclei (%)” value [5] was 36% and the “Population Tubulin-Different-Phenotype (%)” value [5] was 77%. The “Total Cell Count” value [5] was 143, the “Population Apoptotic (%)” value [6] was 26% and the “Population Fragmented Nuclei (%)” value [6] was 10%. For the same compound, the “Population Healthy Nuclei (%)” value [6] was 68%, the “Population Hoechst High Intensity Objects (%)” value [6] was 5% and the “Population Membrane Permeable-Phenotype (%)” value [6] was 30%. The “Population Mitochondria Different-Phenotype (%)” value [6] was 96%, the “Population Mitotic Cells (%)” value [6] was 73% and the “Population Normal (%)” value [6] was 94%. The “Population Pyknosed Nuclei (%)” value [6] was 20%, the “Population Tubulin-Different-Phenotype (%)” value [6] was 94% and the “Total Cell Count” value [6] was 77. The “Population Apoptotic (%)” value [7] was 63%, the “Population Fragmented Nuclei (%)” value [7] was 26% and the “Population Healthy Nuclei (%)” value [7] was 42%. For the same compound, the “Population Hoechst High Intensity Objects (%)” value [7] was 25%, the “Population Membrane Permeable-Phenotype (%)” value [7] was 17% and the “Population Mitochondria Different-Phenotype (%)” value [7] was 44%. For the same compound, the “Population Mitotic Cells (%)” value [7] was 36%, the “Population Normal (%)” value [7] was 75% and the “Population Pyknosed Nuclei (%)” value [7] was 31%. The “Population Tubulin-Different-Phenotype (%)” value [7] was 82%, the “Total Cell Count” value [7] was 92 and the “Population Apoptotic (%)” value [8] was 84%. The “Population Fragmented Nuclei (%)” value [8] was 23%, the “Population Healthy Nuclei (%)” value [8] was 23% and the “Population Hoechst High Intensity Objects (%)” value [8] was 17%. The “Population Membrane Permeable-Phenotype (%)” value [8] was 100%, the “Population Mitochondria Different-Phenotype (%)” value [8] was 90% and the “Population Mitotic Cells (%)” value [8] was 16%. For the same compound, the “Population Normal (%)” value [8] was 82%, the “Population Pyknosed Nuclei (%)” value [8] was 53% and the “Population Tubulin-Different-Phenotype (%)” value [8] was 100%. For the same compound, the “Total Cell Count” value [8] was 57, the “Population Apoptotic (%)” value [9] was 70% and the “Population Fragmented Nuclei (%)” value [9] was 29%. For the same compound, the “Population Healthy Nuclei (%)” value [9] was 40%, the “Population Hoechst High Intensity Objects (%)” value [9] was 37% and the “Population Membrane Permeable-Phenotype (%)” value [9] was 34%. The “Population Mitochondria Different-Phenotype (%)” value [9] was 7%, the “Population Mitotic Cells (%)” value [9] was 30% and the “Population Normal (%)” value [9] was 62%. The “Population Pyknosed Nuclei (%)” value [9] was 29%, the “Population Tubulin-Different-Phenotype (%)” value [9] was 68% and the “Total Cell Count” value [9] was 162. For the same compound, the “Population Apoptotic (%)” value [10] was 42%, the “Population Fragmented Nuclei (%)” value [10] was 33% and the “Population Healthy Nuclei (%)” value [10] was 56%. For the same compound, the “Population Hoechst High Intensity Objects (%)” value [10] was 33%, the “Population Membrane Permeable-Phenotype (%)” value [10] was 9% and the “Population Mitochondria Different-Phenotype (%)” value [10] was 1%. The “Population Mitotic Cells (%)” value [10] was 57%, the “Population Normal (%)” value [10] was 66% and the “Population Pyknosed Nuclei (%)” value [10] was 10%. For the same compound, the “Population Tubulin-Different-Phenotype (%)” value [10] was 58%, the “Total Cell Count” value [10] was 204 and the “Population Apoptotic (%)” value [11] was 95%. The “Population Fragmented Nuclei (%)” value [11] was 43%, the “Population Healthy Nuclei (%)” value [11] was 24% and the “Population Hoechst High Intensity Objects (%)” value [11] was 32%. The “Population Membrane Permeable-Phenotype (%)” value [11] was 66%, the “Population Mitochondria Different-Phenotype (%)” value [11] was 13% and the “Population Mitotic Cells (%)” value [11] was 5%. For the same compound, the “Population Normal (%)” value [11] was 67%, the “Population Pyknosed Nuclei (%)” value [11] was 32% and the “Population Tubulin-Different-Phenotype (%)” value [11] was 66%. For the same compound, the “Total Cell Count” value [11] was 92, the “Population Apoptotic (%)” value [12] was 80% and the “Population Fragmented Nuclei (%)” value [12] was 27%. For the same compound, the “Population Healthy Nuclei (%)” value [12] was 38%, the “Population Hoechst High Intensity Objects (%)” value [12] was 31% and the “Population Membrane Permeable-Phenotype (%)” value [12] was 19%. The “Population Mitochondria Different-Phenotype (%)” value [12] was 58%, the “Population Mitotic Cells (%)” value [12] was 19% and the “Population Normal (%)” value [12] was 68%. The “Population Pyknosed Nuclei (%)” value [12] was 33%, the “Population Tubulin-Different-Phenotype (%)” value [12] was 55% and the “Total Cell Count” value [12] was 135.

From ChEMBL document CHEMBL4689842, “EUbOPEN Chemogenomics Library wave 1” (2021)
